Assay outcomes as filed in PubChem.
Only some compounds are listed: those with a hit (about 2% of all), similar ones and a draw of the others.
DNMT1 block – human DNMT1 methyltransferase inhibitors, primary screen, biochemical, molecular beacon, fluorescence, HinP1I cleavage, uHTS; DNA (cytosine-5)-methyltransferase 1 (Homo sapiens), P26358; 360,000 compounds, 0.83% hits; inhibition (reported as % activation of signal), % at 10 µM; in the data active = inhibition above about 50%
LMPTP block – LMPTP phosphatase inhibitors, primary screen, biochemical, fluorescence intensity, uHTS | inhibition, % at 20 µM | 360,000 compounds, 0.22% hits | recombinant LMPTP-A, OMFP fluorogenic substrate | AID 651560, 2012 | Low molecular weight phosphotyrosine protein phosphatase (Homo sapiens), P24666;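 active = compounds that cut the enzyme signal by at least half of the control window in the single-dose screen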;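 note: plate controls were DMSO wells with enzyme plus substrate for no effect and substrate without enzyme for full effect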
Target sequence (P24666 whole entry, looked up): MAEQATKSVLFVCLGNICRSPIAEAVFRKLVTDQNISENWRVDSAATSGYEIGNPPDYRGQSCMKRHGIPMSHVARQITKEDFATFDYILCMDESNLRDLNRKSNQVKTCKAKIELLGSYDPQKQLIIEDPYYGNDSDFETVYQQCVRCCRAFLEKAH
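Material: LMPTP-A; amount: 0.625 nM enzyme; doses: single 20 µM dose; times: reaction 50 min, room temperature, dark; technique: fluorescence intensity of OMFP turnover product; benchmarks: no-enzyme and uninhibited controls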
STEP block – STEP phosphatase inhibitors, primary screen, biochemical, fluorescence intensity, uHTS; Tyrosine-protein phosphatase non-receptor type 5 (Homo sapiens), P54829; recombinant STEP, OMFP fluorogenic substrate; AID 588621, 2011; 360,000 compounds, 0.25% hits; inhibition, % at 20 µM;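 active = inhibition at 20 µM, scaled per plate between control wells, above about 37%, limit read from the data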;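 note: 0% = DMSO with enzyme and substrate and 100% = substrate only without enzyme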
Target sequence (P54829 whole entry, looked up): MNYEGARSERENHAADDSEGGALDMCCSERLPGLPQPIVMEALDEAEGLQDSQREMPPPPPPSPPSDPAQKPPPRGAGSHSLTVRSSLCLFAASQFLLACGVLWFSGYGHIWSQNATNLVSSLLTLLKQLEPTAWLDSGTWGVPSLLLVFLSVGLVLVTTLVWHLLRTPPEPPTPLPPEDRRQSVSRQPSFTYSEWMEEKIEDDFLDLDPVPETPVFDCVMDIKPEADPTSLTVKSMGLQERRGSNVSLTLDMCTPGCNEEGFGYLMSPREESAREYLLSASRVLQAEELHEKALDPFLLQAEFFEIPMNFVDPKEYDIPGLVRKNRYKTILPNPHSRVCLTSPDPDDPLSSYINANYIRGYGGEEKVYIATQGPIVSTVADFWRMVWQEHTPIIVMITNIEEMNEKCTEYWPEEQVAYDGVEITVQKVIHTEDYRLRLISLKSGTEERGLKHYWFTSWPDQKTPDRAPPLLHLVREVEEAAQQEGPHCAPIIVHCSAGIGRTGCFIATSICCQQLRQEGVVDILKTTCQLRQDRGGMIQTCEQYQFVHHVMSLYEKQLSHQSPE
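Test system: STEP tyrosine phosphatase / Reagent: OMFP at 25 µM / Doses: 20 µM, 1% DMSO / Read-out: percent inhibition scaled to no-enzyme and uninhibited-enzyme controls, plate-pattern corrected / Detection: FITC-channel fluorescence of OMFP product / Medium: Bis-Tris buffer pH 6.0, 2.5 mM DTT, 0.005% Tween 20 / Schedule: 20 min at room temperature, dark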
Rpn11 block – Rpn11 (PSMD14) deubiquitinase inhibitors, primary screen, biochemical, fluorescence polarization, uHTS; human 26S proteasome, Ub4-pepOG fluorescence polarization; 20S core pre-blocked with epoxomicin; inhibition, % at 20 µM; 360,000 compounds, 0.59% hits;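 active = inhibition at 20 µM, scaled to each plate's controls, above about 33%, limit read from the data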
Scp1 inh – Scp-1 phosphatase inhibitors, primary screen, biochemical, colorimetric, uHTS | Recombinant Scp1, phosphopeptide, malachite green phosphate absorbance | inhibition, % at 20 µM | 340,000 compounds, 0.88% hits | AID 493091, 2011;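 active = inhibition above about 50% at 20 µM, limit read from the data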;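 note: plate controls were DMSO wells with enzyme for no effect and wells lacking enzyme for full effect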
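System: truncated SCP-1 phosphatase (76-261aa); medium: Tris acetate buffer pH 5.5 with MgCl2 and Tween-20; incubation: 45 min room-temperature reaction, 5 min colour, 30 min stabiliser; compound: single 20 µM dose, 1% DMSO; reagent: Phosphorylated 17-residue peptide substrate; read-out: % inhibition at 20 µM; technique: colorimetric free-phosphate detection, absorbance 630 nm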
Rpn11 confirm – Rpn11 (PSMD14) deubiquitinase inhibitors, confirmation, biochemical, fluorescence polarization, single concentration; shares compounds with Rpn11 block; purified human 26S proteasome, Ub4-pepOG fluorescence polarization; proteasome pretreated with epoxomicin; inhibition, % at 20 µM; 1,900 compounds, 29% hits; AID 602318, 2012
MMP-2 inh – MMP-2 enzyme inhibition, confirmation, counter-screen for RPN11 inhibitor project, biochemical, fluorescence, single concentration; shares compounds with Rpn11 block; recombinant MMP-2, FRET peptide cleavage fluorescence; inhibition, % at 20 µM; 1,900 compounds, 4% hits;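 note: human MMP-2 activated beforehand with APMA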
Thrombin FP – bovine thrombin protease inhibition, confirmation, counter-screen for Rpn11 inhibitor project, biochemical, fluorescence polarization, single concentration; shares compounds with Rpn11 block; bovine thrombin cleavage of Ub4-pepOG; inhibition, % at 20 µM; 1,900 compounds, 13% hits; AID 602333, 2012;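 active = mean inhibition at least 40% at 20 µM, or signal 3 deviations below plate average, so some actives read negative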;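 note: plate controls were thrombin with DMSO for no effect and buffer wells lacking thrombin for full effect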
An asterisk follows results filed as active; nt = no result shown. Cut-off read from the data, not from the text of the source, unless noted: active = inhibition above about 40%; inactive = the rest.

SMILES	DNMT1 block	LMPTP block	STEP block	Rpn11 block	Scp1 inh	Rpn11 confirm	MMP-2 inh	Thrombin FP
CCOc1cc(/C=C2\SC(N)=NC2=O)ccc1O	2.5	-5.1	1.6	42.9*	-2.8	21.7	6.7	12.1
COc1cccc(COC(=O)C(Cc2ccccc2)NC(=O)c2ccco2)c1 (stereo unspecified)	-1.3	1.2	-1.0	4.2	nt	nt	nt	nt
Cc1cc(C)c(N(CC(=O)NCc2ccccc2)C(=O)c2csnn2)c(C)c1	0.1	0.9	2.2	3.9	5.3	nt	nt	nt
CCOc1ccc(/C=N/NC(=O)CN2CCCCCCC2)cc1	-4.0	-0.7	1.5	0.0	10.1	nt	nt	nt
N#C/C(=C\c1ccc(O)c([N+](=O)[O-])c1)c1nc2ccccc2s1	4.5	2.1	19.5	44.9*	48.6	42.1*	71.8*	15.2
O=C1CC(c2ccco2)CC(O)=C1C=Nc1cc(Cl)ccc1Cl (stereo unspecified)	37.0	1.9	2.2	-7.5	-3.9	nt	nt	nt
C[C@@H]1CCCCO[C@@H](CN(C)C(=O)CCCN(C)C)[C@@H](C)CN([C@H](C)CO)C(=O)c2cc(N(C)C)ccc2O1	0.7	-3.9	1.3	-4.9	nt	nt	nt	nt
CCOC(=O)Cc1csc(NC(=O)c2sc3nc4ccc(C)cc4cc3c2N)n1	-11.2	-0.1	-3.1	60.8*	9.0	76.7*	-42.3	40.6*
CCCN1CCN(C(=O)C2CCN(S(=O)(=O)c3ccc4c(c3)NC(=O)C(C)S4)CC2)CC1 (stereo unspecified)	-4.8	-0.7	-0.2	40.4*	-5.2	27.6	-1.3	14.8
Cc1ccc(S(=O)(=O)N2CCN(C(=O)CCC(=O)Nc3ccc(Br)c(C)c3)CC2)cc1	-6.4	2.2	-1.7	-2.2	-8.2	nt	nt	nt
Cc1ccc(C(=O)NCC(=O)Nc2ccc3c(c2)CCC3)cc1C	8.8	-0.9	-4.4	0.9	-3.5	nt	nt	nt
CCOC(=O)C1(C)CCCN(C(=O)C(c2ccccc2)c2ccccc2)C1 (stereo unspecified)	-3.6	0.2	-2.1	3.5	nt	nt	nt	nt
COc1ccccc1C(c1nnnn1CCc1ccccc1)N1CCCCCC1 (stereo unspecified)	3.9	0.7	1.3	7.4	-4.8	nt	nt	nt
COc1ccc2c(c1)Cc1sc(NC(=O)c3ccco3)nc1-2	-28.3	2.6	14.2	152.1*	-5.7	-4.9	-31.1	-8.8
O=C(CSc1nnc(SCc2ccc(Cl)cc2)s1)N/N=C/c1c[nH]c2ccccc12	69.5*	11.4	3.3	124.9*	16.2	68.5*	19.6	-3.0
OCCNC(=S)NCCc1ccccc1	0.0	-0.5	0.3	1.8	-4.6	nt	nt	nt
CCCC(C)NC(=O)c1ccc(F)cc1 (stereo unspecified)	-11.4	-0.9	-0.1	-2.9	-4.8	nt	nt	nt
C=CCn1c(COc2ccccc2-c2ccccc2)nnc1SCC(=O)NC(=O)NCc1ccco1	2.1	1.7	0.8	7.5	0.6	nt	nt	nt
Cc1ccc(-c2nc3cccnc3o2)cc1NC(=O)COc1ccc(C(C)(C)C)cc1	-7.0	5.8	5.7	8.3	7.6	nt	nt	nt
COc1ccc(S(=O)(=O)NCCc2cn3nc(C)c(C)nc3n2)cc1F	-3.2	-0.7	-1.3	-2.0	-5.7	nt	nt	nt
Cc1nc2c(sc3nc(N4CCOCC4)c4c(c32)CC(C)(C)OC4)c(-c2ccc(Cl)cc2)c1C(=O)O	-11.8	1.8	-3.1	57.4*	-16.3	9.8	-29.9	0.7
O=C(O)CN1C(=O)/C(=C\c2cc(Br)ccc2OCc2ccc(Cl)cc2Cl)SC1=S	95.3*	66.7*	15.1	79.5*	31.1	12.7	10.7	78.6*
O=C1C(=Cc2cn(-c3ccccc3)nc2-c2ccc(OCc3ccc(Cl)cc3)cc2)SC(=S)N1CCS(=O)(=O)O	-180.9	93.7*	8.1	116.3*	nt	103.8*	64.6*	182.9*
C(=N\NC1=Nc2cccc3cccc1c23)/c1cccnc1	-8.9	1.6	4.2	70.2*	-1.3	40.2*	-57.5	22.6
CC1=C([N+](=O)[O-])C(c2ccccc2C(F)(F)F)NC(=O)N1C (stereo unspecified)	0.1	-1.5	-2.6	8.7	13.5	nt	nt	nt
SMILES	DNMT1 block	LMPTP block	STEP block	Rpn11 block	Scp1 inh	Rpn11 confirm	MMP-2 inh	Thrombin FP
Clc1cccc(CNc2nc(-c3cccnc3)nc3ccccc23)c1	-1.3	16.4	0.3	53.9*	0.1	4.2	-60.2	-16.8
CC(=O)c1ccc(C(=O)N2CCC(n3nccc3NC(=O)C3CC3)CC2)cc1	0.3	-2.6	2.8	2.6	-10.0	nt	nt	nt
O=C(N=NC(=O)c1ccco1)c1ccc2c(O)n(N3C(=O)c4ccccc4C3=O)c(O)c2c1	1.8	0.1	1.5	47.7*	-2.7	-13.1	0.5	-5.5
CCCCCCCCCCOC(=O)Cn1c(COc2ccc(Cl)cc2)[n+](C)c2ccccc21	30.3	5.6	6.8	51.6*	18.2	49.8*	-5.0	-17.6
CC1(C)Cc2c(c(N3CCOCC3)nc3sc(C(=O)Nc4ccc(Cl)cc4)c(N)c23)CO1	-8.5	2.2	0.7	7.8	-5.3	nt	nt	nt
CCc1ccc(CNC(=O)C2CCCN(c3nnc(C)c4c(C)n(-c5ccccc5)nc34)C2)cc1 (stereo unspecified)	-2.6	10.8	-0.2	60.5*	6.8	26.5	-136.1	-5.1
COc1ccc(-n2c(SCC(=O)NCC3CCCO3)nc3ccccc3c2=O)cc1Cl (stereo unspecified)	0.3	-0.8	-0.4	47.2*	nt	34.2	-23.0	13.7
COc1ccccc1NC(=O)CSc1nnc(CCNC(=O)c2ccc(C)cc2)n1C	1.1	-0.1	0.6	5.8	-14.2	nt	nt	nt
COCCN=c1scc(-c2cc(OC)c(OC)c(OC)c2)n1/N=C/c1c(C)[nH]c2ccccc12	-34.0	4.9	-2.7	112.1*	7.5	56.1*	22.5	26.6
